Source: ChEMBL document CHEMBL1649373, “Candimine-induced cell death of the amitochondriate parasite Trichomonas vaginalis” (2010)
Activity calls are given as the source filed them. No cut-off for these calls is given here.

Assays:
Trichomonas vaginalis [1] = test: Cytotoxicity against Trichomonas vaginalis TV-VP60 at 50 uM after 24 hrs by trypan blue exclusion assay; assay type: functional
Trichomonas vaginalis [2] = test: Induction of striking morphological alteration in Trichomonas vaginalis TV-VP60 assessed as degenerated cytoplasm matrix at 250 uM after 24 hrs by transmission electron microscopic analysis; assay type: functional, organism-based
Trichomonas vaginalis [3] = test: Growth inhibition of Trichomonas vaginalis TV-VP60 at 250 uM using initial inoculum of 1.0 x 10^5 trophozoites/mL; assay type: functional, organism-based
Method in brief: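 Kinetic growth curve of TV-VP60 trophozoites with 250 µM present, starting from initial inocula of 1.0 × 10^5 or 5.0 × 10^4 trophozoites/mL. Untreated parasites served as control.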

Trichomonas vaginalis [4] = test: Induction of striking morphological alteration in Trichomonas vaginalis TV-VP60 assessed as change in intracellular localization of hydrogenosomes at 250 uM after 6 to 24 hrs by transmission electron microscopic analysis; assay type: functional, organism-based
Trichomonas vaginalis [5] = test: Induction of striking morphological alteration in Trichomonas vaginalis TV-VP60 assessed as loss of original shape of parasites with some fissures on the surface at 250 uM after 24 hrs by scanning electron microscopic analysis; assay type: functional, organism-based
Method in brief: (§1)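 Surface morphology of TV-VP60 trophozoites exposed to 250 µM for 6 h and 24 h was examined by scanning electron microscopy.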

Trichomonas vaginalis [6] = test: Induction of striking morphological alteration in Trichomonas vaginalis TV-VP60 assessed as formation of multinucleated cells at 250 uM after 24 hrs by transmission electron microscopic analysis; assay type: functional, organism-based
Trichomonas vaginalis [7] = test: Induction of striking morphological alteration in Trichomonas vaginalis TV-VP60 assessed as elongated nucleus at 250 uM after 24 hrs by transmission electron microscopic analysis; assay type: functional, organism-based
Trichomonas vaginalis [8] = test: Cell cycle arrest in Trichomonas vaginalis TV-VP60 assessed as accumulation at G2 phase at 250 uM after 6 hrs using Annexin V FITC and propidium iodide staining by flow cytometry relative to control; assay type: functional
Method in brief: (§2)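 TV-VP60 trophozoites (fresh clinical isolate) exposed to 250 µM for 6 h or 24 h; cell-cycle distribution measured by flow cytometry and compared with untreated trophozoites.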

Trichomonas vaginalis [9] = test: Induction of striking morphological alteration in Trichomonas vaginalis TV-VP60 assessed as hydrogenosomes on autophagic vacuoles at 250 uM after 24 hrs by transmission electron microscopic analysis; assay type: functional, organism-based
Trichomonas vaginalis [10] = test: Induction of apoptosis in Trichomonas vaginalis TV-VP60 assessed as formation of apoptotic bodies at 250 uM after 6 to 24 hrs by flow cytometry; assay type: functional, organism-based
Trichomonas vaginalis [11] = test: Induction of phosphatidylserine exposure in Trichomonas vaginalis TV-VP60 at 250 uM after 6 to 24 hrs by Annexin V-FITC staining; assay type: functional, organism-based
Trichomonas vaginalis [12] = test: Growth inhibition of Trichomonas vaginalis TV-VP60 at 250 uM using initial inoculum of 5 x 10^5 trophozoites/mL; assay type: functional, organism-based
Trichomonas vaginalis [13] = test: Induction of vacuolization formation in Trichomonas vaginalis TV-VP60 at 250 uM after 6 to 24 hrs by flow cytometry; assay type: functional, organism-based
Method in brief: (§3)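 TV-VP60 trophozoites exposed to 250 µM for 6 h and 24 h. Cell size and granularity were read by flow cytometry, with granularity taken as the vacuolization rate.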

Trichomonas vaginalis [14] = test: Effect on alteration in size of trophozoites in Trichomonas vaginalis TV-VP60 at 250 uM after 6 to 24 hrs by flow cytometry; assay type: functional, organism-based; method in brief: as §3
Trichomonas vaginalis [15] = test: Cell cycle arrest in Trichomonas vaginalis TV-VP60 assessed as accumulation at G2 phase at 250 uM after 24 hrs using Annexin V FITC and propidium iodide staining by flow cytometry relative to control; assay type: functional; method in brief: as §2
Trichomonas vaginalis [16] = test: Induction of striking morphological alteration in Trichomonas vaginalis TV-VP60 assessed as large peripheral vacuoles between plasma membrane and cytoplasm at 250 uM after 24 hrs by transmission electron microscopic analysis; assay type: functional, organism-based
Trichomonas vaginalis [17] = test: Cell cycle arrest in Trichomonas vaginalis TV-VP60 assessed as accumulation at G1 phase at 250 uM after 24 hrs using Annexin V FITC and propidium iodide staining by flow cytometry relative to control; assay type: functional; method in brief: as §2
Trichomonas vaginalis [18] = test: Cytotoxicity against Trichomonas vaginalis TV-VP60 at 2.5 uM to 1 mM after 24 hrs by trypan blue exclusion assay; assay type: functional, organism-based
Method in brief: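 Dose-response run on 5.0 × 10^5 TV-VP60 trophozoites/mL (fresh clinical isolate), concentrations 2.5 to 1000 µM, 24 h exposure, viable trophozoites counted. Vehicle control included; metronidazole 50 µM used as positive control.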

Trichomonas vaginalis [19] = test: Cell cycle arrest in Trichomonas vaginalis TV-VP60 assessed as accumulation at G1 phase at 250 uM after 6 hrs using Annexin V FITC and propidium iodide staining by flow cytometry relative to control; assay type: functional; method in brief: as §2
Trichomonas vaginalis [20] = test: Growth inhibition of Trichomonas vaginalis TV-VP60 at 250 uM treated followed by washout measured after 12 hrs growth period; assay type: functional, organism-based
Method in brief: (§4)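 TV-VP60 trophozoites treated with 250 µM for 12 or 24 h, centrifuged, and the pellet reinoculated into fresh medium without alkaloid. Growth was then followed as a kinetic curve. Untreated trophozoites went through the same procedure for comparison.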

Trichomonas vaginalis [21] = test: Growth inhibition of Trichomonas vaginalis TV-VP60 at 250 uM treated followed by washout measured after 48 hrs growth period; assay type: functional, organism-based; method in brief: as §4
Trichomonas vaginalis [22] = test: Induction of striking morphological alteration in Trichomonas vaginalis TV-VP60 assessed as striate vacuolization close to nucleus at 250 uM after 24 hrs by transmission electron microscopic analysis; assay type: functional, organism-based
Trichomonas vaginalis [23] = test: Induction of striking morphological alteration in Trichomonas vaginalis TV-VP60 assessed as effect on endoplasmic reticulum at 250 uM after 6 hrs by transmission electron microscopic analysis; assay type: functional, organism-based
Trichomonas vaginalis [24] = test: Induction of striking morphological alteration in Trichomonas vaginalis TV-VP60 assessed as change in shape of hydrogenosomes at 250 uM after 6 to 24 hrs by transmission electron microscopic analysis; assay type: functional, organism-based
Trichomonas vaginalis [25] = test: Induction of apoptosis in Trichomonas vaginalis TV-VP60 assessed as DNA fragmentation at 250 uM after 6 to 24 hrs by agarose gel electrophoresis; assay type: functional, organism-based
Method in brief: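 Genomic DNA from TV-VP60 trophozoites treated with 250 µM for 6 h and 24 h was analysed by electrophoresis alongside untreated parasites.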

Trichomonas vaginalis [26] = test: Induction of striking morphological alteration in Trichomonas vaginalis TV-VP60 assessed as abnormal shape of nucleus at 250 uM after 24 hrs by transmission electron microscopic analysis; assay type: functional, organism-based
Trichomonas vaginalis [27] = test: Cell cycle arrest in Trichomonas vaginalis TV-VP60 assessed as accumulation at S phase at 250 uM after 6 hrs using Annexin V FITC and propidium iodide staining by flow cytometry relative to control; assay type: functional; method in brief: as §2
Trichomonas vaginalis [28] = test: Induction of striking morphological alteration in Trichomonas vaginalis TV-VP60 assessed as loss of original shape of parasites with some fissures on the surface at 250 uM by scanning electron microscopic analysis; assay type: functional, organism-based; settings: TDE = time-dependent effect; method in brief: as §1
Trichomonas vaginalis [29] = test: Induction of striking morphological alteration in Trichomonas vaginalis TV-VP60 assessed as pseudocysts at flagella internalization stage at 5 uM after 24 hrs by scanning electron microscopic analysis; assay type: functional, organism-based
Trichomonas vaginalis [30] = test: Induction of striking morphological alteration in Trichomonas vaginalis TV-VP60 assessed as effect on golgi apparatus at 250 uM after 6 hrs by transmission electron microscopic analysis; assay type: functional, organism-based
Trichomonas vaginalis [31] = test: Cell cycle arrest in Trichomonas vaginalis TV-VP60 assessed as accumulation at S phase at 250 uM after 24 hrs using Annexin V FITC and propidium iodide staining by flow cytometry relative to control; assay type: functional; method in brief: as §2
Trichomonas vaginalis [32] = test: Induction of striking morphological alteration in Trichomonas vaginalis TV-VP60 assessed as change in size of hydrogenosomes at 250 uM after 6 to 24 hrs by transmission electron microscopic analysis; assay type: functional, organism-based
Trichomonas vaginalis [33] = test: Induction of striking morphological alteration in Trichomonas vaginalis TV-VP60 assessed as loss of original shape of parasites with some fissures on the surface at 250 uM after 6 hrs by scanning electron microscopic analysis; assay type: functional, organism-based; method in brief: as §1

SMILES: Cc1ncc([N+](=O)[O-])n1CCO [METRONIDAZOLE]
- Activity (Trichomonas vaginalis [1]): 100%

SMILES: COc1c2c(cc3c1C(=O)O[C@H]1[C@@H]3[C@H]3C(=C[C@@H]1O)CCN3C)OCO2 [CANDIMINE]
- Activity (Trichomonas vaginalis [2]): inactive
- growth inhibition (GI) (Trichomonas vaginalis [3]): Active
- Activity (Trichomonas vaginalis [4]): Active
- Activity (Trichomonas vaginalis [5]): Active
- Activity (Trichomonas vaginalis [6]): inactive
- Activity (Trichomonas vaginalis [7]): Active
- Activity (Trichomonas vaginalis [8]): 44.2%
- Activity (Trichomonas vaginalis [9]): Active
- Activity (Trichomonas vaginalis [10]): inactive
- Activity (Trichomonas vaginalis [11]): inactive
- growth inhibition (GI) (Trichomonas vaginalis [12]): Active
- Activity (Trichomonas vaginalis [13]): Active
- Activity (Trichomonas vaginalis [14]): inactive
- Activity (Trichomonas vaginalis [15]): 58.97%
- Activity (Trichomonas vaginalis [16]): Active
- Activity (Trichomonas vaginalis [17]): 22.66%
- Activity (Trichomonas vaginalis [18]): Active
- Activity (Trichomonas vaginalis [19]): 34.39%
- growth inhibition (GI) (Trichomonas vaginalis [20]): inactive
- growth inhibition (GI) (Trichomonas vaginalis [21]): inactive
- Activity (Trichomonas vaginalis [22]): Active
- Activity (Trichomonas vaginalis [23]): inactive
- Activity (Trichomonas vaginalis [24]): Active
- Activity (Trichomonas vaginalis [25]): inactive
- Activity (Trichomonas vaginalis [26]): Active
- Activity (Trichomonas vaginalis [27]): 19.89%
- Activity (Trichomonas vaginalis [28]): tde
- Activity (Trichomonas vaginalis [29]): Active
- Activity (Trichomonas vaginalis [30]): inactive
- Activity (Trichomonas vaginalis [31]): 19.49%
- Activity (Trichomonas vaginalis [32]): Active
- Activity (Trichomonas vaginalis [33]): Active
